Data: ChEMBL document CHEMBL3085766, “Synthesis, ex vivo and in silico studies of 3-cyano-2-pyridone derivatives with vasorelaxant activity” (Eur J Med Chem, 2013)

system: Aorta; assay: Vasorelaxant activity in rat endothelium-denuded thoracic aortic ring assessed as inhibition of noradrenaline-induced contraction relative to control; type: functional
Outline: (§1)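 Isometric tension of isolated rat thoracic aorta rings, endothelium intact or removed, recorded with a force transducer. After stabilization, rings were challenged with […] for 10 min and washed in fresh Krebs solution. This was done three times at 30-min intervals. Endothelial status was confirmed by […] relaxation in the last contraction. Rings were then contracted with NA and given quarter-log cumulative concentrations; EC50 derived.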

SMILES	Efficacy [%]
CCOC(=O)c1c(C)[nH]c(=O)c(C#N)c1-c1ccc([N+](=O)[O-])cc1[N+](=O)[O-]	99
CCOC(=O)c1c(C)[nH]c(=O)c(C#N)c1-c1ccncc1	86.4
CCOC(=O)c1c(C)[nH]c(=O)c(C#N)c1-c1cccc(Cl)c1	99
CCOC(=O)c1c(C)[nH]c(=O)c(C#N)c1-c1ccc([N+](=O)[O-])cc1	95
CCOC(=O)c1c(C)[nH]c(=O)c(C#N)c1-c1ccco1	93
COC(=O)C1=C(C)NC(C)=C(C(=O)OC)C1c1ccccc1[N+](=O)[O-] [NIFEDIPINE]	97
CCOC(=O)c1c(C)[nH]c(=O)c(C#N)c1-c1cccs1	99

system: Aorta; assay: Vasorelaxant activity in rat endothelium-intact thoracic aortic ring assessed as inhibition of noradrenaline-induced contraction relative to control; type: functional; outline: as §1

SMILES	Efficacy [%]
CCOC(=O)c1c(C)[nH]c(=O)c(C#N)c1-c1ccc([N+](=O)[O-])cc1[N+](=O)[O-]	97
CCOC(=O)c1c(C)[nH]c(=O)c(C#N)c1-c1ccncc1	85.47
CCOC(=O)c1c(C)[nH]c(=O)c(C#N)c1-c1cccc(Cl)c1	97
CCOC(=O)c1c(C)[nH]c(=O)c(C#N)c1-c1ccc([N+](=O)[O-])cc1	98
CCOC(=O)c1c(C)[nH]c(=O)c(C#N)c1-c1ccco1	100
CCOC(=O)c1c(C)[nH]c(=O)c(C#N)c1-c1cccs1	100
C[N+](C)(C)CCOC(N)=O.[Cl-] [CARBACHOL]	74.06

system: Aorta; assay: Vasorelaxant activity in rat endothelium-denuded thoracic aortic ring assessed as inhibition of noradrenaline-induced contraction; type: functional, tissue-based; outline: as §1

SMILES	EC50 [µM]	inhibition
CCOC(=O)c1c(C)[nH]c(=O)c(C#N)c1-c1ccc([N+](=O)[O-])cc1[N+](=O)[O-]	3.6	Dose-dependent effect
CCOC(=O)c1c(C)[nH]c(=O)c(C#N)c1-c1ccncc1	178	Dose-dependent effect
CCOC(=O)c1c(C)[nH]c(=O)c(C#N)c1-c1cccc(Cl)c1	62	Dose-dependent effect
CCOC(=O)c1c(C)[nH]c(=O)c(C#N)c1-c1ccc([N+](=O)[O-])cc1	8.2	Dose-dependent effect
CCOC(=O)c1c(C)[nH]c(=O)c(C#N)c1-c1ccco1	31	Dose-dependent effect
COC(=O)C1=C(C)NC(C)=C(C(=O)OC)C1c1ccccc1[N+](=O)[O-] [NIFEDIPINE]	0.03	–
CCOC(=O)c1c(C)[nH]c(=O)c(C#N)c1-c1cccs1	12	Dose-dependent effect

system: Aorta; assay: Vasorelaxant activity in rat endothelium-intact thoracic aortic ring assessed as inhibition of noradrenaline-induced contraction; type: functional, tissue-based; outline: as §1

SMILES	EC50 [µM]
CCOC(=O)c1c(C)[nH]c(=O)c(C#N)c1-c1ccc([N+](=O)[O-])cc1[N+](=O)[O-]	4.4
CCOC(=O)c1c(C)[nH]c(=O)c(C#N)c1-c1ccncc1	270
CCOC(=O)c1c(C)[nH]c(=O)c(C#N)c1-c1cccc(Cl)c1	85
CCOC(=O)c1c(C)[nH]c(=O)c(C#N)c1-c1ccc([N+](=O)[O-])cc1	7
CCOC(=O)c1c(C)[nH]c(=O)c(C#N)c1-c1ccco1	22
CCOC(=O)c1c(C)[nH]c(=O)c(C#N)c1-c1cccs1	5
C[N+](C)(C)CCOC(N)=O.[Cl-] [CARBACHOL]	0.3
